According to ChEMBL document CHEMBL4020842, “Discovery of N1-(4-((7-Cyclopentyl-6-(dimethylcarbamoyl)-7 H-pyrrolo[2,3- d]pyrimidin-2-yl)amino)phenyl)- N8-hydroxyoctanediamide as a Novel Inhibitor Targeting Cyclin-dependent Kinase 4/9 (CDK4/9) and Histone Deacetlyase1 (HDAC1) against Malignant Cancer” (J Med Chem, 2018):
Active and inactive are the calls of the source. The rule behind the calls is not given here.

Tests used:
[1] = target: CDK4/Cyclin D3 (Homo sapiens) (UniProt P11802+P30281); test: Inhibition of recombinant human full length N-terminal GST-tagged CDK4/Cyclin-D3 co-expressed in baculovirus infected sf21 cells at 1 uM using Rb substrate in presence of [gamma33P]ATP after 10 mins by scintillation counting method relative to control
[2] = tested on: Rattus norvegicus; test: Apparent volume of distribution at steady state in Sprague-Dawley rat at 20 mg/kg, po administered as single dose by HPLC analysis; type: ADME, organism-based; conditions: in vivo
[3] = tested on: A549; test: Downregulation of Cyclin-D1 protein expression in human A549 cells after 48 hrs by Western blot method; type: functional, cell-based
Method in brief: (§1)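 Treated cells were lysed and CDK4 and cyclin D1 protein levels were assessed by Western blot.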

[4] = tested on: Hep 3B2; test: Induction of apoptosis in human Hep3B cells assessed as early apoptotic cells at 10 uM after 48 hrs by annexin V-FITC/propidium iodide staining based flow cytometry (reference value: 1.91%); type: functional
[5] = target: Cyclin-dependent kinase 2/cyclin E1 (Homo sapiens) (UniProt P24864+P24941); test: Inhibition of recombinant human full length C-terminal 6His-tagged CDK2/N-terminal GST-tagged Cyclin-E co-expressed in baculovirus infected sf21 cells at 1 uM using histone H1 substrate in presence of [gamma33P]ATP after 10 mins by scintillation counting method relative to control
[6] = target: CDK4/CDK9 (Homo sapiens) (UniProt P11802+P50750); test: Inhibition of CDK4/CDK9 in human NCI-H460 cells assessed as reduction in Rb phosphorylation at Ser807/811 residues at 1 uM after 48 hrs by Western blot method; type: cell-based
Chain of CDK4/CDK9 (Homo sapiens) (P11802 whole entry, looked up): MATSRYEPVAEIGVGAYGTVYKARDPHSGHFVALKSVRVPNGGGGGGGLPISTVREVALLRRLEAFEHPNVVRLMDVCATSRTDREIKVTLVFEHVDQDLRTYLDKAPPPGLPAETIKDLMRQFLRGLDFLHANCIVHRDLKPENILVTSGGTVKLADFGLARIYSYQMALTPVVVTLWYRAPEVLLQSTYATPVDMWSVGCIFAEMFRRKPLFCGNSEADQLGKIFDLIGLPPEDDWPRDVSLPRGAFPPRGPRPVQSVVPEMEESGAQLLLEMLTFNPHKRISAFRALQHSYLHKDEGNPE
Chain of CDK4/CDK9 (Homo sapiens) (P50750 whole entry, looked up): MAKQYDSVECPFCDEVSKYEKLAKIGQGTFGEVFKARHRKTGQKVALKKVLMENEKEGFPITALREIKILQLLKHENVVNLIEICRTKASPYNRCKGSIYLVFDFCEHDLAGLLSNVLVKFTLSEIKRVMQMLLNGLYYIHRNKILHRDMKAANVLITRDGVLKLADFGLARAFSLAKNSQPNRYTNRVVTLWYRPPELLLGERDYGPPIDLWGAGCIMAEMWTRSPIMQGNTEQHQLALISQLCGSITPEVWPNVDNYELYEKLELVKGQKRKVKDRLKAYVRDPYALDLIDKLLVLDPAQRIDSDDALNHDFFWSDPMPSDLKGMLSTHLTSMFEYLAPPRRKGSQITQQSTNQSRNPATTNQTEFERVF

[7] = MRT (0 to infinity) in Sprague-Dawley rat at 20 mg/kg, ip administered as single dose by HPLC analysis; type: ADME, organism-based; conditions: in vivo
[8] = tested on: MDA-MB-231; test: Induction of apoptosis in human MDA-MB-231 cells assessed as live cells at 10 uM after 48 hrs by annexin V-FITC/propidium iodide staining based flow cytometry (reference value: 98.1%); type: functional
[9] = tested on: MDA-MB-231; test: Induction of apoptosis in human MDA-MB-231 cells after 48 hrs by annexin V-FITC/propidium iodide staining based flow cytometry; type: functional, cell-based
[10] = tested on: HepG2; test: Induction of apoptosis in human HepG2 cells assessed as live cells at 5 uM after 48 hrs by annexin V-FITC/propidium iodide staining based flow cytometry (reference value: 96.7%); type: functional
[11] = tested on: NCI-H460; test: Cell cycle arrest in human NCI-H460 cells assessed as accumulation at G2 phase at 2.5 to 10 uM after 24 hrs by propidium iodide staining based flow cytometry; type: functional
Method in brief: (§2)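 Cells were exposed for 24 h to a range of concentrations (625 nM, 2.5 and 10 µM), with DMSO vehicle as control. They were then stained with propidium iodide and analysed by flow cytometry to obtain the percentages of cells in G0/G1, S and G2 phases.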

[12] = target: T1, Histone deacetylase 1 (Homo sapiens, UniProt Q13547); test: Inhibition of HDAC1 in human NCI-H460 cells assessed as increase in acetylated-histone H3 level at 1 to 5 uM after 48 hrs by Western blot method; type: cell-based
T1 sequence (Q13547 whole entry): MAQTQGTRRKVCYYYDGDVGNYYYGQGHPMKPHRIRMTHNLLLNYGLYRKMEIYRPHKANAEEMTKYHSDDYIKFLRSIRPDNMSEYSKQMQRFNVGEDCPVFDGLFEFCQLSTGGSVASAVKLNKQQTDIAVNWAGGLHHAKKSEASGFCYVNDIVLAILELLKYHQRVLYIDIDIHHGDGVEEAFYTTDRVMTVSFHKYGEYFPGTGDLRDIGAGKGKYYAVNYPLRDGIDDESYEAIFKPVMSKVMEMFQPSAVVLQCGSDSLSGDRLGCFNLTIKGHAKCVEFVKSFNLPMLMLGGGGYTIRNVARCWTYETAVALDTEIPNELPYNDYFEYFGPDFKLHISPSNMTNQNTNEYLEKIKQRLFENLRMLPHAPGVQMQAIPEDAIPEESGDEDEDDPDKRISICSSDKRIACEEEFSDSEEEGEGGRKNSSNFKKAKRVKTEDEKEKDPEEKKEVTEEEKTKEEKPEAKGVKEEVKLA

[13] = target: T1, Histone deacetylase 1; test: Inhibition of HDAC1 in human Hep3B cells assessed as increase in acetylated-histone H3 level at 1 to 5 uM after 48 hrs by Western blot method; type: cell-based
[14] = tested on: MDA-MB-231; test: Cell cycle arrest in human MDA-MB-231 cells assessed as accumulation at G0/G1 phase at 625 nM after 24 hrs by propidium iodide staining based flow cytometry; type: functional; method in brief: as §2
[15] = target: High affinity nerve growth factor receptor (Homo sapiens, UniProt P04629); test: Inhibition of recombinant human N-terminal His6-tagged TrkA (440-end residues) expressed in baculovirus infected sf21 cells
Chain of High affinity nerve growth factor receptor (P04629 whole entry): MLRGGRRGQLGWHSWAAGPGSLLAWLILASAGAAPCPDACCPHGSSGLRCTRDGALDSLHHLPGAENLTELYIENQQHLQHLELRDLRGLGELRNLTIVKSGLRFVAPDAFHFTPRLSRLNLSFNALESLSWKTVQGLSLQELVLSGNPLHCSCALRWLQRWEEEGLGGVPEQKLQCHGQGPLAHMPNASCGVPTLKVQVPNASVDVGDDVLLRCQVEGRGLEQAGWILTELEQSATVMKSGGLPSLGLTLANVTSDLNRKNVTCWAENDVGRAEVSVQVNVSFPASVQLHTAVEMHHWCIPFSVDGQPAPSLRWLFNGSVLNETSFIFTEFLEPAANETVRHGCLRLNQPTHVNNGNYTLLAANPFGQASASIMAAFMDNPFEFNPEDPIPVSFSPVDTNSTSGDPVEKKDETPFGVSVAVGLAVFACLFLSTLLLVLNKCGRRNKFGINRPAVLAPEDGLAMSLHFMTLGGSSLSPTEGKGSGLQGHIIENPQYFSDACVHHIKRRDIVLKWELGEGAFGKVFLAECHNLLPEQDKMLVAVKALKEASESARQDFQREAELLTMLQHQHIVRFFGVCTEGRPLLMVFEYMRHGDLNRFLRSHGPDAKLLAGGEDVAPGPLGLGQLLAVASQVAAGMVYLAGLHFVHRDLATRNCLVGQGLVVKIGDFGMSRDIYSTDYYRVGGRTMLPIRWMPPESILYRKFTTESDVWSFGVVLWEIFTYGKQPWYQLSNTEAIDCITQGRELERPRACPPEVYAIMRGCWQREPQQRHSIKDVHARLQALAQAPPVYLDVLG

[16] = tested on: A549; test: Induction of apoptosis in human A549 cells assessed as late apoptotic cells at 10 uM after 48 hrs by annexin V-FITC/propidium iodide staining based flow cytometry (reference value: 0.88%); type: functional
[17] = tested on: MDA-MB-231; test: Induction of apoptosis in human MDA-MB-231 cells assessed as late apoptotic cells at 5 uM after 48 hrs by annexin V-FITC/propidium iodide staining based flow cytometry (reference value: 1.53%); type: functional
[18] = target: CDK6/cyclin D3 (Homo sapiens) (UniProt P30281+Q00534); test: Inhibition of recombinant human full length N-terminal 6His-tagged CDK6/N-terminal GST-tagged Cyclin-D3 co-expressed in sf21 cells at 1 uM using histone H1 substrate in presence of [gamma33P]ATP after 10 mins by scintillation counting method relative to control
[19] = tested on: T47D; test: Cytotoxicity against human T47D cells assessed as reduction in cell viability after 72 hrs by CCK8 assay; type: functional, cell-based
[20] = target: CDK9/cyclin T1 (Homo sapiens) (UniProt O60563+P50750); test: Inhibition of recombinant human full length C-terminal 6His-tagged CDK9/Cyclin-T1 co-expressed in baculovirus infected sf21 cells at 1 uM using PDKtide substrate in presence of [gamma33P]ATP after 10 mins by scintillation counting method relative to control
[21] = tested on: T47D; test: Induction of apoptosis in human T47D cells assessed as live cells at 10 uM after 48 hrs by annexin V-FITC/propidium iodide staining based flow cytometry (reference value: 85.3%); type: functional
[22] = tested on: T47D; test: Induction of apoptosis in human T47D cells after 48 hrs by Hoechst 33342 staining based assay; type: functional, cell-based
Method in brief: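 T47D cultures were incubated with test agent for 48h, then stained with Hoechst 33342. Apoptotic bodies were examined by imaging and compared with untreated cells.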

[23] = tested on: Hep 3B2; test: Cell cycle arrest in human Hep3B cells assessed as accumulation at G2 phase at 2.5 to 10 uM after 24 hrs by propidium iodide staining based flow cytometry; type: functional; method in brief: as §2
[24] = tested on: HepG2; test: Induction of apoptosis in human HepG2 cells assessed as necrotic cells at 5 uM after 48 hrs by annexin V-FITC/propidium iodide staining based flow cytometry (reference value: 2.32%); type: functional
[25] = tested on: NCI-H460; test: Downregulation of Cyclin-D1 protein expression in human NCI-H460 cells after 48 hrs by Western blot method; type: functional, cell-based; method in brief: as §1
[26] = tested on: Mus musculus; test: Downregulation of phosphorylated Rb level in tumor of Balb/c mouse implanted with mouse Fluc-labeled 4T1 cells at 90 to 130 mg/kg, po administered via gavage daily for 18 days by immunohistochemical analysis; type: functional, organism-based
Method in brief: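 4T1 cells were labeled with firefly luciferase by lentiviral transduction and implanted orthotopically into the mammary fat pads of 6−8-week-old female BALB/c mice. Dosing by oral gavage began once tumors averaged 100 mm3, at 90 and 130 mg/kg. p-Rb in tumors was assessed by immunohistochemistry.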

[27] = tested on: Hep 3B2; test: Induction of apoptosis in human Hep3B cells assessed as caspase-3 cleavage after 48 hrs by Western blot method; type: functional, cell-based
Method in brief: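 Cells were treated with or without compound and control for 48 h, then lysed. Bcl-2 and cleaved caspase 3 were assessed by Western blot.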

[28] = Clearance in Sprague-Dawley rat at 20 mg/kg, po administered as single dose by HPLC analysis; type: ADME, organism-based; conditions: in vivo
[29] = Bioavailability in Sprague-Dawley rat at 20 mg/kg, ip administered as single dose by HPLC analysis; type: ADME, organism-based; conditions: in vivo
[30] = tested on: NCI-H460; test: Induction of apoptosis in human NCI-H460 cells assessed as early apoptotic cells at 10 uM after 48 hrs by annexin V-FITC/propidium iodide staining based flow cytometry (reference value: 0.11%); type: functional

## CN(C)C(=O)c1cc2cnc(Nc3ccc(NC(=O)CCCCCCC(=O)NO)cc3)nc2n1C1CCCC1
[1]
  inhibition: 101%
[2]
  Vdss(app): 431.52 L/kg
[3]
  Activity: Dose-dependent effect
[4]
  Activity: 8.15%
[5]
  inhibition: 66%
[6]
  inhibition: Active
[7]
  MRT inf: 13.8 h
[8]
  Activity: 87.1%
[9]
  Activity: Dose-dependent effect
[10]
  Activity: 76.4%
[11]
  Activity: Active
[12]
  inhibition: Active
[13]
  inhibition: Active
[14]
  Activity: Active
[15]
  IC50: 31 nM
[16]
  Activity: 27.7%
[17]
  Activity: 5.76%
[18]
  inhibition: 70%
[19]
  IC50: 2590 nM
[20]
  inhibition: 97%
[21]
  Activity: 43.2%
[22]
  Activity: Active
[23]
  Activity: Active
[24]
  Activity: 6.13%
[25]
  Activity: Dose-dependent effect
[26]
  Activity: Active
[27]
  Activity: Active
[28]
  CL/F: 344 mL/min/kg
[29]
  bioavailability: 34.7%
[30]
  Activity: 3.95%
